Results reported in ChEMBL document CHEMBL3046382, “Synthesis and insecticidal activities and SAR studies of novel benzoheterocyclic diacylhydrazine derivatives” (2009).

Assays:
Assay type in all cases: functional
[1] = test system: Culicidae; assay: Toxicity against fourth-instar larvae of Culex pipiens pallens assessed as mortality at 0.5 mg/kg measured after 7 to 10 days
Procedure, shortened: (§1)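 For each concentration, 1 mL of dilution was added to 99 mL water and 20 fourth-instar larvae introduced. Percentage mortality assessed 7–10 days after treatment.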

[2] = test system: Culicidae; assay: Toxicity against fourth-instar larvae of Culex pipiens pallens assessed as mortality at 1 mg/kg measured after 7 to 10 days; procedure, shortened: as §1
[3] = test system: Culicidae; assay: Toxicity against fourth-instar larvae of Culex pipiens pallens assessed as mortality at 2 mg/kg measured after 7 to 10 days; procedure, shortened: as §1
[4] = test system: Mythimna separata; assay: Stomach toxicity in fourth-instar Mythimna separata (Oriental armyworm) larvae in compound treated corn leaves assessed as mortality at 100 mg/kg measured after 4 days; details: 96 h
[5] = test system: Mythimna separata; assay: Stomach toxicity in fourth-instar Mythimna separata(Oriental armyworm) larvae in compound treated corn leaves assessed as mortality at 200 mg/kg measured after 4 days; details: 96 h
[6] = test system: Mythimna separata; assay: Stomach toxicity in fourth-instar Mythimna separata (Oriental armyworm) larvae in compound treated corn leaves assessed as mortality at 10 mg/kg measured after 4 days; details: 96 h
[7] = test system: Mythimna separata; assay: Stomach toxicity in fourth-instar Mythimna separata (Oriental armyworm) larvae in compound treated corn leaves assessed as mortality at 25 mg/kg measured after 4 days; details: 96 h
[8] = test system: Mythimna separata; assay: Stomach toxicity in fourth-instar Mythimna separata (Oriental armyworm) larvae in compound treated corn leaves assessed as mortality at 50 mg/kg measured after 4 days; details: 96 h
[9] = test system: Mythimna separata; assay: Stomach toxicity in fourth-instar Mythimna separata (Oriental armyworm) larvae in compound treated corn leaves assessed as mortality at 2.5 mg/kg measured after 4 days; details: 96 h
[10] = test system: Mythimna separata; assay: Stomach toxicity in fourth-instar Mythimna separata (Oriental armyworm) larvae in compound treated corn leaves assessed as mortality at 5 mg/kg measured after 4 days; details: 96 h

Compound: Cc1c(C(=O)NN(C(=O)c2cc([N+](=O)[O-])cc([N+](=O)[O-])c2)C(C)(C)C)ccc2c1CC(C)O2 (stereo not given)
- mortality at 0.5 mg/kg [1]: 10%
- mortality at 1 mg/kg [2]: 20%
- mortality at 2 mg/kg [3]: 30%
- mortality at 100 mg/kg [4]: 0%
- mortality at 200 mg/kg [5]: 20%

Compound: Cc1c(C(=O)NN(C(=O)c2ccc(Cl)cc2)C(C)(C)C)ccc2c1CC(C)O2 (stereo not given)
- mortality at 1 mg/kg [2]: 0%
- mortality at 2 mg/kg [3]: 0%
- mortality at 10 mg/kg [6]: 0%
- mortality at 25 mg/kg [7]: 90%
- mortality at 50 mg/kg [8]: 100%
- mortality at 100 mg/kg [4]: 100%
- mortality at 200 mg/kg [5]: 100%

Compound: Cc1cccc(C(=O)N(NC(=O)c2ccc3c(c2C)CC(C)O3)C(C)(C)C)c1 (stereo not given)
- mortality at 1 mg/kg [2]: 0%
- mortality at 2 mg/kg [3]: 0%
- mortality at 2.5 mg/kg [9]: 0%
- mortality at 5 mg/kg [10]: 15%
- mortality at 10 mg/kg [6]: 100%
- mortality at 25 mg/kg [7]: 100%
- mortality at 50 mg/kg [8]: 100%
- mortality at 100 mg/kg [4]: 100%
- mortality at 200 mg/kg [5]: 100%

Compound: Cc1c(C(=O)NN(C(=O)c2cc(Cl)cc(Cl)c2)C(C)(C)C)ccc2c1CC(C)O2 (stereo not given)
- mortality at 0.5 mg/kg [1]: 0%
- mortality at 1 mg/kg [2]: 50%
- mortality at 2 mg/kg [3]: 80%
- mortality at 2.5 mg/kg [9]: 0%
- mortality at 5 mg/kg [10]: 10%
- mortality at 10 mg/kg [6]: 90%
- mortality at 25 mg/kg [7]: 90%
- mortality at 50 mg/kg [8]: 100%
- mortality at 100 mg/kg [4]: 100%
- mortality at 200 mg/kg [5]: 100%

Compound: Cc1c(C(=O)NN(C(=O)c2ccc(Cl)cc2Cl)C(C)(C)C)ccc2c1CC(C)O2 (stereo not given)
- mortality at 1 mg/kg [2]: 0%
- mortality at 2 mg/kg [3]: 0%
- mortality at 10 mg/kg [6]: 0%
- mortality at 25 mg/kg [7]: 90%
- mortality at 50 mg/kg [8]: 100%
- mortality at 100 mg/kg [4]: 100%
- mortality at 200 mg/kg [5]: 100%

Compound: Cc1c(C(=O)NN(C(=O)c2ccccc2)C(C)(C)C)ccc2c1CC(C)(C)O2
- mortality at 0.5 mg/kg [1]: 10%
- mortality at 1 mg/kg [2]: 30%
- mortality at 2 mg/kg [3]: 50%
- mortality at 50 mg/kg [8]: 0%
- mortality at 100 mg/kg [4]: 10%
- mortality at 200 mg/kg [5]: 40%

Compound: Cc1c(C(=O)NN(C(=O)c2ccccc2[N+](=O)[O-])C(C)(C)C)ccc2c1CC(C)(C)O2
- mortality at 0.5 mg/kg [1]: 10%
- mortality at 1 mg/kg [2]: 20%
- mortality at 2 mg/kg [3]: 40%
- mortality at 100 mg/kg [4]: 0%
- mortality at 200 mg/kg [5]: 50%

Compound: Cc1c(C(=O)NN(C(=O)c2cccc([N+](=O)[O-])c2)C(C)(C)C)ccc2c1CC(C)(C)O2
- mortality at 0.5 mg/kg [1]: 10%
- mortality at 1 mg/kg [2]: 20%
- mortality at 2 mg/kg [3]: 30%
- mortality at 100 mg/kg [4]: 0%
- mortality at 200 mg/kg [5]: 10%

Compound: Cc1c(C(=O)NN(C(=O)c2ccc([N+](=O)[O-])cc2)C(C)(C)C)ccc2c1CC(C)(C)O2
- mortality at 1 mg/kg [2]: 0%
- mortality at 2 mg/kg [3]: 20%
- mortality at 100 mg/kg [4]: 0%
- mortality at 200 mg/kg [5]: 10%

Compound: Cc1c(C(=O)NN(C(=O)c2ccccc2Cl)C(C)(C)C)ccc2c1CC(C)(C)O2
- mortality at 0.5 mg/kg [1]: 0%
- mortality at 1 mg/kg [2]: 20%
- mortality at 2 mg/kg [3]: 70%
- mortality at 100 mg/kg [4]: 0%
- mortality at 200 mg/kg [5]: 60%

Compound: Cc1c(C(=O)NN(C(=O)c2cccc(Cl)c2)C(C)(C)C)ccc2c1CC(C)(C)O2
- mortality at 1 mg/kg [2]: 0%
- mortality at 2 mg/kg [3]: 10%
- mortality at 50 mg/kg [8]: 0%
- mortality at 100 mg/kg [4]: 10%
- mortality at 200 mg/kg [5]: 80%

Compound: Cc1c(C(=O)NN(C(=O)c2ccc(Cl)cc2)C(C)(C)C)ccc2c1CC(C)(C)O2
- mortality at 0.5 mg/kg [1]: 0%
- mortality at 1 mg/kg [2]: 10%
- mortality at 2 mg/kg [3]: 60%
- mortality at 50 mg/kg [8]: 0%
- mortality at 100 mg/kg [4]: 10%
- mortality at 200 mg/kg [5]: 90%

Compound: COc1ccccc1C(=O)N(NC(=O)c1ccc2c(c1C)CC(C)(C)O2)C(C)(C)C
- mortality at 0.5 mg/kg [1]: 0%
- mortality at 1 mg/kg [2]: 10%
- mortality at 2 mg/kg [3]: 20%
- mortality at 100 mg/kg [4]: 0%
- mortality at 200 mg/kg [5]: 0%

Compound: COc1cccc(C(=O)N(NC(=O)c2ccc3c(c2C)CC(C)(C)O3)C(C)(C)C)c1
- mortality at 0.5 mg/kg [1]: 10%
- mortality at 1 mg/kg [2]: 30%
- mortality at 2 mg/kg [3]: 40%
- mortality at 25 mg/kg [7]: 0%
- mortality at 50 mg/kg [8]: 20%
- mortality at 100 mg/kg [4]: 30%
- mortality at 200 mg/kg [5]: 100%

Compound: COc1ccc(C(=O)N(NC(=O)c2ccc3c(c2C)CC(C)(C)O3)C(C)(C)C)cc1
- mortality at 1 mg/kg [2]: 0%
- mortality at 2 mg/kg [3]: 10%
- mortality at 100 mg/kg [4]: 0%
- mortality at 200 mg/kg [5]: 60%

Compound: Cc1cccc(C(=O)N(NC(=O)c2ccc3c(c2C)CC(C)(C)O3)C(C)(C)C)c1
- mortality at 0.5 mg/kg [1]: 10%
- mortality at 1 mg/kg [2]: 10%
- mortality at 2 mg/kg [3]: 50%
- mortality at 25 mg/kg [7]: 0%
- mortality at 50 mg/kg [8]: 30%
- mortality at 100 mg/kg [4]: 90%
- mortality at 200 mg/kg [5]: 100%

Compound: Cc1cc(C)cc(C(=O)N(NC(=O)c2ccc3c(c2C)CC(C)(C)O3)C(C)(C)C)c1
- mortality at 1 mg/kg [2]: 0%
- mortality at 2 mg/kg [3]: 70%
- mortality at 10 mg/kg [6]: 0%
- mortality at 25 mg/kg [7]: 20%
- mortality at 50 mg/kg [8]: 90%
- mortality at 100 mg/kg [4]: 100%
- mortality at 200 mg/kg [5]: 100%

Compound: Cc1c(C(=O)NN(C(=O)c2cc([N+](=O)[O-])cc([N+](=O)[O-])c2)C(C)(C)C)ccc2c1CC(C)(C)O2
- mortality at 0.5 mg/kg [1]: 10%
- mortality at 1 mg/kg [2]: 20%
- mortality at 2 mg/kg [3]: 30%
- mortality at 100 mg/kg [4]: 0%
- mortality at 200 mg/kg [5]: 40%

Compound: Cc1c(C(=O)NN(C(=O)c2cc(Cl)cc(Cl)c2)C(C)(C)C)ccc2c1CC(C)(C)O2
- mortality at 0.5 mg/kg [1]: 10%
- mortality at 1 mg/kg [2]: 20%
- mortality at 2 mg/kg [3]: 30%
- mortality at 100 mg/kg [4]: 0%
- mortality at 200 mg/kg [5]: 60%

Compound: Cc1c(C(=O)NN(C(=O)c2ccc(Cl)cc2Cl)C(C)(C)C)ccc2c1CC(C)(C)O2
- mortality at 1 mg/kg [2]: 0%
- mortality at 2 mg/kg [3]: 50%
- mortality at 50 mg/kg [8]: 0%
- mortality at 100 mg/kg [4]: 10%
- mortality at 200 mg/kg [5]: 90%

Compound: Cc1c(C(=O)NN(C(=O)c2ccccc2)C(C)(C)C)ccc2c1CC(C)O2 (stereo not given)
- mortality at 1 mg/kg [2]: 0%
- mortality at 2 mg/kg [3]: 0%
- mortality at 10 mg/kg [6]: 0%
- mortality at 25 mg/kg [7]: 80%
- mortality at 50 mg/kg [8]: 90%
- mortality at 100 mg/kg [4]: 100%
- mortality at 200 mg/kg [5]: 100%

Compound: Cc1c(C(=O)NN(C(=O)c2ccccc2[N+](=O)[O-])C(C)(C)C)ccc2c1CC(C)O2 (stereo not given)
- mortality at 0.5 mg/kg [1]: 0%
- mortality at 1 mg/kg [2]: 20%
- mortality at 2 mg/kg [3]: 30%
- mortality at 10 mg/kg [6]: 0%
- mortality at 25 mg/kg [7]: 20%
- mortality at 50 mg/kg [8]: 60%
- mortality at 100 mg/kg [4]: 100%
- mortality at 200 mg/kg [5]: 100%

Compound: Cc1c(C(=O)NN(C(=O)c2cccc([N+](=O)[O-])c2)C(C)(C)C)ccc2c1CC(C)O2 (stereo not given)
- mortality at 0.5 mg/kg [1]: 0%
- mortality at 1 mg/kg [2]: 10%
- mortality at 2 mg/kg [3]: 20%
- mortality at 100 mg/kg [4]: 0%
- mortality at 200 mg/kg [5]: 20%

Compound: Cc1c(C(=O)NN(C(=O)c2ccc([N+](=O)[O-])cc2)C(C)(C)C)ccc2c1CC(C)O2 (stereo not given)
- mortality at 1 mg/kg [2]: 0%
- mortality at 2 mg/kg [3]: 40%
- mortality at 100 mg/kg [4]: 0%
- mortality at 200 mg/kg [5]: 60%

Compound: Cc1c(C(=O)NN(C(=O)c2ccccc2Cl)C(C)(C)C)ccc2c1CC(C)O2 (stereo not given)
- mortality at 0.5 mg/kg [1]: 10%
- mortality at 1 mg/kg [2]: 20%
- mortality at 2 mg/kg [3]: 30%
- mortality at 10 mg/kg [6]: 0%
- mortality at 25 mg/kg [7]: 40%
- mortality at 50 mg/kg [8]: 100%
- mortality at 100 mg/kg [4]: 100%
- mortality at 200 mg/kg [5]: 100%

Compound: Cc1c(C(=O)NN(C(=O)c2cccc(Cl)c2)C(C)(C)C)ccc2c1CC(C)O2 (stereo not given)
- mortality at 0.5 mg/kg [1]: 10%
- mortality at 1 mg/kg [2]: 20%
- mortality at 2 mg/kg [3]: 60%
- mortality at 5 mg/kg [10]: 0%
- mortality at 10 mg/kg [6]: 10%
- mortality at 25 mg/kg [7]: 30%
- mortality at 50 mg/kg [8]: 80%
- mortality at 100 mg/kg [4]: 100%
- mortality at 200 mg/kg [5]: 100%
